In ChEMBL document CHEMBL5042517, “Discovery, X-ray Crystallography, and Anti-inflammatory Activity of Bromodomain-containing Protein 4 (BRD4) BD1 Inhibitors Targeting a Distinct New Binding Site” (J Med Chem, 2022):
In brackets after ≈: the same amount, converted by molar mass.

Legend:
[1] = Antiinflammatory activity in human SAEC assessed as inhibition of Poly(I:C) induced CIG5 expression by measuring residual activity rate at 10 uM pretreated for 24 hrs followed by Poly(I:C) addition for 4 hrs by qRT-PCR analysis; assay type: functional; settings: time 28 hrs
How it was run: (§1)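 hSAECs pretreated with compound at 10 μM final for 24 h, then poly(I:C) 10 μg/mL for 4 h. CIG5 or IL-6 mRNA measured by qRT-PCR (ΔΔCt, normalized to PPIA). Residual activity given as % of poly(I:C)-alone control, mean ± SD of three independent measurements.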

[2] = Antiinflammatory activity in human SAEC assessed as inhibition of Poly(I:C) induced IL-6 expression by measuring residual activity rate at 10 uM pretreated for 24 hrs followed by Poly(I:C) addition for 4 hrs by qRT-PCR analysis; assay type: functional; settings: time 28 hrs; how it was run: as §1
[3] = Antiinflammatory activity in human SAEC assessed as inhibition of Poly(I:C) induced IL-6 expression pretreated for 24 hrs followed by Poly(I:C) addition for 4 hrs by qRT-PCR analysis; assay type: functional, cell-based
How it was run: (§2)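 Poly(I:C) 10 μg/mL then added for 4 h. CIG5 or IL-6 mRNA measured by qRT-PCR (ΔΔCt, PPIA normalized). IC50 from a four-parameter fit, mean ± SD of three independent runs.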

[4] = Antiinflammatory activity in human SAEC assessed as inhibition of Poly(I:C) induced CIG5 expression pretreated for 24 hrs followed by Poly(I:C) addition for 4 hrs by qRT-PCR analysis; assay type: functional, cell-based; how it was run: as §2
[5] = Aqueous solubility of the compound after 24 hrs by HPLC analysis; assay type: physicochemical; settings: buffer
How it was run: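 Compound suspended in water and shaken 24 h at 25 °C, then centrifuged and filtered. Supernatant analyzed by C18 reverse-phase HPLC with one-point calibration against solutions of known concentration.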

Compound `O=C1CCc2cc(NC(=O)Nc3ccc(C(F)(F)F)cc3)ccc2N1` has an Activity [1] of 3.34% and an Activity [2] of 106%.
Compound `O=C(Nc1ccc(C(F)(F)F)cc1)Nc1ccc(S(=O)(=O)N2CCCC2)cc1` has an Activity [1] of 24.3% and an Activity [2] of 102%.
With `COC(=O)[C@@H]1CCCN1S(=O)(=O)c1ccc(NC(=O)Nc2ccc(OC)cc2)cc1` the Activity [1] was 73.3% and the Activity [2] was 418%.
`COC(=O)[C@@H]1CCCN1S(=O)(=O)c1ccccc1NC(=O)Nc1ccc(C(F)(F)F)cc1` gave an Activity [1] of 12.6% and an Activity [2] of 2.63%.
With `CCOC(=O)[C@H]1CCCN1S(=O)(=O)c1ccc(NC(=O)Nc2ccc(C(F)(F)F)cc2)cc1` the Activity [1] was 4.74% and the Activity [2] was 0.57%.
Work on `Cc1ccc(S(=O)(=O)OC[C@@H]2CCCN2S(=O)(=O)c2ccc(NC(=O)Nc3ccc(C(F)(F)F)cc3)cc2)cc1` yielded an IC50 [3] of 4.31 µM, an IC50 [4] of 10.8 µM and an Activity [1] of 0.63%. It also gave an Activity [2] of 6.98%.
Compound `COC(=O)[C@H]1CCCN1S(=O)(=O)c1ccc(NC(=O)Nc2ccc(C(F)(F)F)cc2)cc1` has an Activity [1] of 2.21% and an Activity [2] of 0.47%.
In the case of `COC(=O)[C@@H]1CCCN1S(=O)(=O)c1ccc(NC(=O)Nc2ccc(C(F)(F)F)c(Cl)c2)cc1`, the Activity [1] is reported as 74.7% and the Activity [2] is reported as 37.9%.
With `COC(=O)[C@@H]1CCCN1S(=O)(=O)c1ccc(NC(=O)Nc2ccc(C(F)(F)F)cc2)cc1OC` the Activity [1] was 59.5% and the Activity [2] was 22.5%.
`O=C(Nc1ccc(N2CCS(=O)(=O)CC2)cc1)Nc1ccc(C(F)(F)F)cc1` showed an Activity [1] of 6.14% and an Activity [2] of 73.6%.
`COC(=O)[C@@H]1CCCN1C(=O)c1ccc(NC(=O)Nc2ccc(C(F)(F)F)cc2)cc1` showed an Activity [1] of 5.79% and an Activity [2] of 16.5%.
In the case of `O=C(Nc1ccc(C(F)(F)F)cc1)Nc1ccc(S(=O)(=O)N2CCC[C@H]2C(=O)O)cc1`, the Activity [1] is reported as 214% and the Activity [2] is reported as 25.3%.
Work on `COC(=O)[C@@H]1CCCN1S(=O)(=O)c1ccc(NC(=O)Nc2ccc(C(F)(F)F)c(C)c2)cc1` yielded an Activity [1] of 64.7% and an Activity [2] of 42.5%.
With `Cc1cc(/N=N/c2ccc(S(=O)(=O)NC3CCCC3)cc2)c(N)cc1O` the solubility [5] was 0.0128 mg/mL (≈ 34.2 µM), the Activity [1] was 15.6% and the Activity [2] was 0.91%.
In the case of `COC(=O)[C@@H]1CCCN1S(=O)(=O)c1ccc(N/N=C(\C#N)C(=O)c2ccc(OC(F)(F)F)cc2)cc1`, the Activity [1] is reported as 1.02% and the Activity [2] is reported as 17.5%.
For `COC(=O)[C@@H]1CCCN1S(=O)(=O)c1ccc(NC(=O)c2ccc(C(F)(F)F)cc2)cc1`, the Activity [1] was 105% and the Activity [2] was 71%.
Work on `O=C(Nc1ccc(C(F)(F)F)cc1)Nc1ccc(S(=O)(=O)N2CCC(N3CCCC3)CC2)cc1` yielded an Activity [1] of 10% and an Activity [2] of 0.31%.
For `O=C(Nc1ccc(C(F)(F)F)cc1)Nc1ccc(S(=O)(=O)N2CCC[C@H]2C(=O)Nc2ccccn2)cc1`, the Activity [1] was 1.12% and the Activity [2] was 32.8%.
With `O=C(Nc1ccc(C(F)(F)F)cc1)Nc1ccc(S(=O)(=O)N2CCC[C@H]2C(=O)Nc2ccccc2)cc1` the IC50 [3] was 1.88 µM, the IC50 [4] was 2.06 µM and the Activity [1] was 0.62%. It also gave an Activity [2] of 13.7%.
